Results as given in ChEMBL document CHEMBL1148762, “Lysosome and HER3 (ErbB3) selective anticancer agent kahalalide F: semisynthetic modifications and antifungal lead-exploration studies” (J Med Chem, 2007).
pIC50: −log10 of the molar value. Values after ≈ are worked out from the molar mass of the structure shown. Each block holds one compound with its values, some of them ahead of it.

How the values were obtained:
Candida albicans = test: Antimicrobial activity against Candida albicans ATCC 90028; format: functional, organism-based
Aspergillus fumigatus = test: Antimicrobial activity against Aspergillus fumigatus ATCC 90906; format: functional, organism-based
[1] = system: Mycobacterium intracellulare; test: Antimicrobial activity against Mycobacterium intracellular ATCC 23068; format: functional, organism-based
Cryptococcus neoformans = test: Antimicrobial activity against Cryptococcus neoformans ATCC 90113; format: functional, organism-based
DU-145 = test: Cytotoxicity against human DU145 cells; format: functional
Outline: (§1)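 NCI Developmental Therapeutics Program cell panel. GI50 is the concentration that reduces growth of treated cells to half that of untreated controls. TGI is the concentration that completely halts growth.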

SNB-75 = test: Cytotoxicity against human SNB75 cells; format: functional; outline: as §1
SK-OV-3 = test: Cytotoxicity against human SK-OV3 cells; format: functional; outline: as §1
COLO 205 = test: Cytotoxicity against human COLO205 cells; format: functional; outline: as §1
ACHN = test: Cytotoxicity against human ACHN cells; format: functional; outline: as §1
Hs-578T = test: Cytotoxicity against human HS578T cells; format: functional; outline: as §1
RPMI-8226 = test: Cytotoxicity against human RPMI8226 cells; format: functional; outline: as §1
A549 = test: Cytotoxicity against human A549 cells; format: functional; outline: as §1
KM12 = test: Cytotoxicity against human KM12 cells; format: functional; outline: as §1
NCI-H322M = test: Cytotoxicity against human NCI-H322M cells; format: functional; outline: as §1
UACC-257 = test: Cytotoxicity against human UACC257 cells; format: functional; outline: as §1
PC-3 = test: Cytotoxicity against human PC3 cells; format: functional; outline: as §1
HCT-15 = test: Cytotoxicity against human HCT15 cells; format: functional; outline: as §1
HCC 2998 = test: Cytotoxicity against human HCC2998 cells; format: functional; outline: as §1
HT-29 = test: Cytotoxicity against human HT29 cells; format: functional; outline: as §1
Fusarium proliferatum [2] = test: Antimicrobial activity against Fusarium proliferatum at 30 uM after 72 hrs by microtiter assay; format: functional
Outline: (§2)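 96-well microdilution broth assay with conidia (3 × 10^5 conidia/mL, harvested from 7-day PDA cultures and filtered) against F. oxysporum, F. proliferatum and F. solani at 0.3, 3 and 30 µM. Plates were held at 24 ± 1 °C under a 12 h photoperiod. Growth was read at 620 nm at 24, 48 and 72 h and reported as percent inhibition from mean absorbance with standard error.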

Fusarium proliferatum [3] = test: Antimicrobial activity against Fusarium proliferatum at 3 uM after 72 hrs by microtiter assay; format: functional; outline: as §2
Fusarium solani [4] = test: Antimicrobial activity against Fusarium solani at 0.3 uM after 48 hrs by microtiter assay; format: functional; outline: as §2
Fusarium oxysporum [5] = test: Antimicrobial activity against Fusarium oxysporum at 30 uM after 72 hrs by microtiter assay; format: functional; outline: as §2
Fusarium solani [6] = test: Antimicrobial activity against Fusarium solani at 0.3 uM after 72 hrs by microtiter assay; format: functional; outline: as §2
Fusarium oxysporum [7] = test: Antimicrobial activity against Fusarium oxysporum at 30 uM after 48 hrs by microtiter assay; format: functional; outline: as §2
Fusarium solani [8] = test: Antimicrobial activity against Fusarium solani at 30 uM after 48 hrs by microtiter assay; format: functional; outline: as §2
Fusarium solani [9] = test: Antimicrobial activity against Fusarium solani at 3 uM after 72 hrs by microtiter assay; format: functional; outline: as §2
Fusarium proliferatum [10] = test: Antimicrobial activity against Fusarium proliferatum at 3 uM after 48 hrs by microtiter assay; format: functional; outline: as §2
Fusarium oxysporum [11] = test: Antimicrobial activity against Fusarium oxysporum at 3 uM after 72 hrs by microtiter assay; format: functional; outline: as §2
Fusarium proliferatum [12] = test: Antimicrobial activity against Fusarium proliferatum at 0.3 uM after 72 hrs by microtiter assay; format: functional; outline: as §2
Fusarium solani [13] = test: Antimicrobial activity against Fusarium solani at 3 uM after 48 hrs by microtiter assay; format: functional; outline: as §2
Fusarium oxysporum [14] = test: Antimicrobial activity against Fusarium oxysporum at 0.3 uM after 48 hrs by microtiter assay; format: functional; outline: as §2
Fusarium solani [15] = test: Antimicrobial activity against Fusarium solani at 30 uM after 72 hrs by microtiter assay; format: functional; outline: as §2
Fusarium oxysporum [16] = test: Antimicrobial activity against Fusarium oxysporum at 0.3 uM after 72 hrs by microtiter assay; format: functional; outline: as §2
Fusarium proliferatum [17] = test: Antimicrobial activity against Fusarium proliferatum at 0.3 uM after 48 hrs by microtiter assay; format: functional; outline: as §2
Fusarium proliferatum [18] = test: Antimicrobial activity against Fusarium proliferatum at 30 uM after 48 hrs by microtiter assay; format: functional; outline: as §2
Fusarium oxysporum [19] = test: Antimicrobial activity against Fusarium oxysporum at 3 uM after 48 hrs by microtiter assay; format: functional; outline: as §2

- pIC50 (Candida albicans): 4.91
- pIC50 (Aspergillus fumigatus): < 4.87
- pIC50 [1]: < 4.70
- pIC50 (Cryptococcus neoformans): 5.36
Compound: C/C=C1\NC(=O)[C@H](Cc2ccccc2)NC(=O)[C@@H](C(C)C)NC(=O)[C@@H]([C@@H](C)CC)NC(=O)[C@H](NC(=O)[C@H](NC(=O)[C@H](CCCN)NC(=O)[C@H]2CCCN2C(=O)[C@H](NC(=O)[C@@H](NC(=O)[C@@H](NC(=O)[C@H](NC(=O)CCCC(C)C)C(C)C)C(C)=O)C(C)C)C(C)C)[C@@H](C)CC)[C@@H](C)OC(=O)[C@H](C(C)C)NC1=O [listing 1 of 2 here]

Compound: CC(=O)O[C@H]1C(=O)[C@@]2(C)[C@H]([C@H](OC(=O)c3ccccc3)[C@]3(O)C[C@H](OC(=O)[C@H](O)[C@@H](NC(=O)c4ccccc4)c4ccccc4)C(C)=C1C3(C)C)[C@]1(OC(C)=O)CO[C@@H]1C[C@@H]2O [PACLITAXEL]
- GI50 (DU-145): 5 nM
- TGI (DU-145): 794 nM
- GI50 (SNB-75): 4 nM
- TGI (SNB-75): 126 nM
- GI50 (SK-OV-3): 8 nM
- TGI (SK-OV-3): 15800 nM
- GI50 (COLO 205): 3 nM
- TGI (COLO 205): 316 nM
- GI50 (ACHN): 398 nM
- TGI (ACHN): 12600 nM
- GI50 (Hs-578T): 3 nM
- TGI (Hs-578T): 100 nM
- GI50 (RPMI-8226): 2 nM
- TGI (RPMI-8226): 5010 nM
- GI50 (A549): 4 nM
- TGI (A549): 25100 nM
- GI50 (KM12): 4 nM
- TGI (KM12): 15800 nM
- GI50 (NCI-H322M): 13 nM
- TGI (NCI-H322M): 6310 nM
- GI50 (UACC-257): 40 nM
- TGI (UACC-257): 25100 nM
- GI50 (PC-3): 4 nM
- TGI (PC-3): 10000 nM
- GI50 (HCT-15): 158 nM
- TGI (HCT-15): 15800 nM
- GI50 (HCC 2998): 3 nM
- TGI (HCC 2998): 126 nM
- GI50 (HT-29): 2 nM
- TGI (HT-29): 251 nM

- MIC (Candida albicans): > 20 µM
- MIC (Aspergillus fumigatus): > 20 µM
- MIC [1]: > 20 µM
- MIC (Cryptococcus neoformans): 10 µM (≈ 14.8 µg/mL)
Compound: C/C=C1\NC(=O)[C@H](Cc2ccccc2)NC(=O)[C@@H](C(C)C)NC(=O)[C@@H]([C@@H](C)CC)NC(=O)[C@H](NC(=O)[C@H](NC(=O)[C@H](CCCN)NC(=O)[C@H]2CCCN2C(=O)[C@H](NC(=O)[C@@H](NC(=O)[C@@H](NC(=O)[C@H](NC(=O)CCCC(C)C)C(C)C)C(C)=O)C(C)C)C(C)C)[C@@H](C)CC)[C@@H](C)OC(=O)[C@H](C(C)C)NC1=O [listing 2 of 2 here]
- inhibition at 30 µM (Fusarium proliferatum [2]): 73.2%
- MFC (Candida albicans): > 20 µM
- inhibition at 3 µM (Fusarium proliferatum [3]): 0%
- inhibition at 0.3 µM (Fusarium solani [4]): 0%
- inhibition at 30 µM (Fusarium oxysporum [5]): 82.2%
- inhibition at 0.3 µM (Fusarium solani [6]): 0%
- inhibition at 30 µM (Fusarium oxysporum [7]): 91.9%
- inhibition at 30 µM (Fusarium solani [8]): 90.6%
- MFC (Aspergillus fumigatus): > 20 µM
- inhibition at 3 µM (Fusarium solani [9]): 0%
- inhibition at 3 µM (Fusarium proliferatum [10]): 5%
- inhibition at 3 µM (Fusarium oxysporum [11]): 0%
- inhibition at 0.3 µM (Fusarium proliferatum [12]): 0%
- inhibition at 3 µM (Fusarium solani [13]): 0%
- inhibition at 0.3 µM (Fusarium oxysporum [14]): 1.8%
- inhibition at 30 µM (Fusarium solani [15]): 85.5%
- inhibition at 0.3 µM (Fusarium oxysporum [16]): 0%
- MBC [1]: > 20 µM
- inhibition at 0.3 µM (Fusarium proliferatum [17]): 1.8%
- inhibition at 30 µM (Fusarium proliferatum [18]): 92.7%
- MFC (Cryptococcus neoformans): 20 µM (≈ 29.5 µg/mL)
- inhibition at 3 µM (Fusarium oxysporum [19]): 1.8%

Compound: C/C=C1\NC(=O)[C@H](Cc2ccccc2)NC(=O)[C@@H](C(C)C)NC(=O)[C@@H]([C@@H](C)CC)NC(=O)[C@H](NC(=O)[C@H](NC(=O)[C@H](CCCN(CCCCCC)CCCCCC)NC(=O)[C@H]2CCCN2C(=O)[C@H](NC(=O)[C@@H](NC(=O)[C@@H](NC(=O)[C@H](NC(=O)CCCC(C)C)C(C)C)[C@@H](C)O)C(C)C)C(C)C)[C@@H](C)CC)[C@@H](C)OC(=O)[C@H](C(C)C)NC1=O
- pIC50 (Candida albicans): < 4.91
- pIC50 (Aspergillus fumigatus): < 4.91
- pIC50 [1]: < 4.70
- pIC50 (Cryptococcus neoformans): 5.17

Compound: C/C=C1\NC(=O)[C@H](Cc2ccccc2)NC(=O)[C@@H](C(C)C)NC(=O)[C@@H]([C@@H](C)CC)NC(=O)[C@H](NC(=O)[C@H](NC(=O)[C@H](CCCNCc2ccncc2)NC(=O)[C@H]2CCCN2C(=O)[C@H](NC(=O)[C@@H](NC(=O)[C@@H](NC(=O)[C@H](NC(=O)CCCC(C)C)C(C)C)[C@@H](C)O)C(C)C)C(C)C)[C@@H](C)CC)[C@@H](C)OC(=O)[C@H](C(C)C)NC1=O
- pIC50 (Candida albicans): 5.38
- pIC50 (Aspergillus fumigatus): 5.37
- pIC50 [1]: < 4.70
- pIC50 (Cryptococcus neoformans): 5.67
